Data reported in ChEMBL document CHEMBL1143766, “Mono- and disalicylic acid derivatives: PTP1B inhibitors as potential anti-obesity drugs” (Bioorg Med Chem, 2007).

How the values were obtained:
[1] = molecular target: T1, Tyrosine-protein phosphatase non-receptor type 1 (Homo sapiens, UniProt P18031); experiment: Inhibition of PTP1B
T1 sequence (P18031 whole entry): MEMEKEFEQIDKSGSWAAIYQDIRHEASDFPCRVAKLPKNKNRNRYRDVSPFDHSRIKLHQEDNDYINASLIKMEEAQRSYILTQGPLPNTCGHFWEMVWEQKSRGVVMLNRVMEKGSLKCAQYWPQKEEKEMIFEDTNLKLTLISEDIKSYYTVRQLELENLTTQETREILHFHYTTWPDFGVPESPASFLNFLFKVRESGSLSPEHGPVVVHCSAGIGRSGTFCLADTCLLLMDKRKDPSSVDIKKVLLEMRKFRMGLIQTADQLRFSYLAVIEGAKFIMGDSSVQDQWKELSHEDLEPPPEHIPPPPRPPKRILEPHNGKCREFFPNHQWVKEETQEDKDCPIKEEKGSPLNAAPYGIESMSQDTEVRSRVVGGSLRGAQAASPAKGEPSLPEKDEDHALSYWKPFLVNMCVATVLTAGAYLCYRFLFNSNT
How it was run: (§1)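 Enzymes expressed in E. coli and purified: native PTP1B at 2.1 µg/mL, SHP-1 catalytic domain at 5 µg/mL. Buffer 100 mM Hepes, 5 mM EDTA, pH 7.0, 37 °C. Enzyme preincubated 10 min with inhibitor in DMSO, then 2 mM pNPP (final) added. Reaction 3 min, quenched with NaOH, p-nitrophenol read at 405 nm. IC50 taken over a range of inhibitor concentrations.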

Mus musculus [2] = experiment: Effect on liver weight in HFD-fed C57BL/6J Jms Slc DIO mouse at 5 g/kg of diet after 28 days; format: functional
How it was run: (§2)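 Male C57BL/6J Jms Slc mice (4 weeks old, 17–19 g), acclimatized 1 week on LFD, then HFD for 8 weeks to induce obesity. Next 4 weeks on powdered HFD with compound kneaded in at 5 g/kg diet (0.5% w/w), dissolved with 2 equiv NaOH in water. Vehicle diet was kneaded with the same volume of water. n = 9/group, LFD lean control n = 8. Body weight recorded every other day. Means ± SEM.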

Mus musculus [3] = experiment: Effect on glucose level in HFD-fed C57BL/6J Jms Slc DIO mouse plasma at 5 g/kg of diet after 28 days; format: functional
How it was run: (§3)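 DIO mice (HFD 8 weeks, then drug in powdered HFD at 5 g/kg diet for 4 weeks) fasted 8 h at the end. Secobarbital 40 mg/kg ip, cardiac-puncture blood into EDTA, plasma spun at 5000g, 10 min, 4 °C and frozen. Enzymatic colour kits, 37 °C. Glucose: 5 min, A505. TG and cholesterol: 5 min, A600. NEFA: 20 min, A550. Means ± SEM, n = 8–9.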

Mus musculus [4] = experiment: Effect on triglyceride level in HFD-fed C57BL/6J Jms Slc DIO mouse plasma at 5 g/kg of diet after 28 days; format: functional; how it was run: as §3
Mus musculus [5] = experiment: Effect on total cholesterol in HFD-fed C57BL/6J Jms Slc DIO mouse plasma at 5 g/kg of diet after 28 days; format: functional; how it was run: as §3
Mus musculus [6] = experiment: Effect on nonesterified fatty acid level in HFD-fed C57BL/6J Jms Slc DIO mouse plasma at 5 g/kg of diet after 28 days; format: functional; how it was run: as §3
[7] = Inhibition of LAR-D1; parameters: species or system Homo sapiens
How it was run: (§4)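 Commercial LAR-D1 (membrane-proximal catalytic domain) and TC-PTP, each at 33 U/mL. Run at 37 °C in 100 mM Hepes, 5 mM EDTA, pH 7.0. Inhibitor in DMSO preincubated 10 min before 2 mM pNPP (final) added. After 3 min, quenched with NaOH and A405 read. IC50 from a range of inhibitor concentrations.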

[8] = molecular target: T2, Tyrosine-protein phosphatase non-receptor type 2 (Homo sapiens, UniProt P17706); experiment: Inhibition of TC-PTP; how it was run: as §4
T2 sequence (P17706 whole entry): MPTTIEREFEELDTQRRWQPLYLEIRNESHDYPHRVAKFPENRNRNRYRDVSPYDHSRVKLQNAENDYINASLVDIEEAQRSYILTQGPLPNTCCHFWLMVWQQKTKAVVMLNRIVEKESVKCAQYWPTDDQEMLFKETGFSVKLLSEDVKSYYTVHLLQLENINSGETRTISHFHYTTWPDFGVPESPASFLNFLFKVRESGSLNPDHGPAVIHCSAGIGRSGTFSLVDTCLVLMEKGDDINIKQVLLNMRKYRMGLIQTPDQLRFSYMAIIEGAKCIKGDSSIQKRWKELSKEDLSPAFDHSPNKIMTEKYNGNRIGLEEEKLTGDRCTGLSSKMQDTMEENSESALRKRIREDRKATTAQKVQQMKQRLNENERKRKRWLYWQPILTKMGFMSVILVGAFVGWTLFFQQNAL

[9] = molecular target: Tyrosine-protein phosphatase non-receptor type 6 (Homo sapiens, UniProt P29350); experiment: Inhibition of SHP-1 catalytic domain; how it was run: as §1
[10] = molecular target: T3, Tyrosine-protein phosphatase 1 (Saccharomyces cerevisiae S288c, UniProt P25044); experiment: Inhibition of yeast PTP1
T3 sequence (P25044 whole entry): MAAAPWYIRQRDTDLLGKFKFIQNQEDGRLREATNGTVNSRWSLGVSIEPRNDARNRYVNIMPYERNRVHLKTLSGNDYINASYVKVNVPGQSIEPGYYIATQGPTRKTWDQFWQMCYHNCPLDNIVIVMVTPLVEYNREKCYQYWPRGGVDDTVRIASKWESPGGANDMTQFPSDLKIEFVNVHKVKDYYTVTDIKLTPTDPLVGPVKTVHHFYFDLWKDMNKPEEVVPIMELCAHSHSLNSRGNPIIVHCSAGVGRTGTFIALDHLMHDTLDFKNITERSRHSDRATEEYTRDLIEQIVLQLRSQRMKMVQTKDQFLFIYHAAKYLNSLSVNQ
How it was run: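 Yeast PTPase YPTP1 at 30 ng/mL. pNPP hydrolysis at 37 °C, pH 7.0 Hepes/EDTA buffer, 10 min inhibitor preincubation, 2 mM pNPP final, 3 min reaction, NaOH stop, A405. IC50 derived from activity across inhibitor concentrations.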

Mus musculus [11] = experiment: Effect on body weight in HFD-fed C57BL/6J Jms Slc DIO mouse at 5 g/kg of diet after 28 days; format: functional; how it was run: as §2
Mus musculus [12] = experiment: Effect on adipose epididymal tissue weight in HFD-fed C57BL/6J Jms Slc DIO mouse at 5 g/kg of diet after 28 days; format: functional; how it was run: as §2
Mus musculus [13] = experiment: Effect on adipose retroperitoneal tissue weight in HFD-fed C57BL/6J Jms Slc DIO mouse at 5 g/kg of diet after 28 days; format: functional; how it was run: as §2

Chain of Tyrosine-protein phosphatase non-receptor type 6 (P29350 whole entry, the tested form may be a part): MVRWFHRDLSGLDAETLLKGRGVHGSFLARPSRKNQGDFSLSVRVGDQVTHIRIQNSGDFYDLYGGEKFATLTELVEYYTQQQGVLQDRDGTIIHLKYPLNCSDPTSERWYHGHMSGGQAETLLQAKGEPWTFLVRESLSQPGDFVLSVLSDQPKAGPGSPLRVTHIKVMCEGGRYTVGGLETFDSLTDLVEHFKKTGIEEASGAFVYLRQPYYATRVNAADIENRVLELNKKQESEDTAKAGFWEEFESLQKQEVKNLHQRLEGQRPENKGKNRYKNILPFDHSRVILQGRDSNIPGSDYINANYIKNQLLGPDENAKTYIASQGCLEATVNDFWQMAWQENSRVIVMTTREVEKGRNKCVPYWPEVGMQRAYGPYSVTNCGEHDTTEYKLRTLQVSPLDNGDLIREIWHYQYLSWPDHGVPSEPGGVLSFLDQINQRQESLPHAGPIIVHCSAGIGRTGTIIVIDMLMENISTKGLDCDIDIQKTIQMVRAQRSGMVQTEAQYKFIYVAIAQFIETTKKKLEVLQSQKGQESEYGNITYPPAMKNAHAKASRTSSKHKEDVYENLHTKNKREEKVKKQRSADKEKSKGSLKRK

Structure (SMILES) | IC50 [1] [µM] | further results
O=C(O)c1cc(-c2ccccc2)ccc1O | 1280 | 
O=C(O)c1cc(Cc2cc(C(=O)O)c(O)c(-c3ccccc3)c2)cc(-c2ccccc2)c1O |  | Activity (Mus musculus [2]): 1.03 g; Activity (Mus musculus [3]): 300 mg/dL; Activity (Mus musculus [4]): 42 mg/dL; Activity (Mus musculus [5]): 129 mg/dL; Activity (Mus musculus [6]): 0.24 mEq/L
O=C(O)c1cc(F)cc(Cc2cc(F)cc(C(=O)O)c2O)c1O | 215 | 
O=C(O)c1cc(-c2ccccc2)cc(Cc2cc(-c3ccccc3)cc(C(=O)O)c2O)c1O | 19 | Ki [1]: 6.5 µM; IC50 [7]: > 2000 µM; IC50 [8]: 156 µM; Ki [8]: 89 µM; IC50 [9]: 37 µM; Ki [9]: 9.7 µM; IC50 [10]: 86 µM; Activity (Mus musculus [11]): 28.9 g; Activity (Mus musculus [2]): 1.07 g; Activity (Mus musculus [12]): 0.83 g; Activity (Mus musculus [13]): 0.26 g; Activity (Mus musculus [3]): 280 mg/dL; Activity (Mus musculus [4]): 48 mg/dL; Activity (Mus musculus [5]): 133 mg/dL; Activity (Mus musculus [6]): 0.14 mEq/L
O=C(O)c1cc(-c2ccco2)cc(Cc2cc(-c3ccco3)cc(C(=O)O)c2O)c1O | 67 | 
O=C(O)c1cc(-c2cccs2)cc(Cc2cc(-c3cccs3)cc(C(=O)O)c2O)c1O | 27 | 
O=Cc1cc(C(=O)O)c(O)c(C2CCCO2)c1 (stereo not drawn) | 380 | 
O=C(O)c1cc(F)ccc1O | > 1000 | 
O=Cc1ccc(O)c(C(=O)O)c1 | > 1000 | 
O=C(O)Cc1cc(O)c(CC(=O)O)cc1O | > 1000 | 
O=C(O)c1cc2ccccc2cc1O | > 1000 | 
O=C(O)c1cccc(-c2ccccc2)c1O | 859 | 
O=C(O)c1cc(Cc2ccccc2)ccc1O | 1180 | 
O=C(O)c1cccc(Cc2ccccc2)c1O | 403 | 
O=C(O)c1cc(Cc2ccccc2)cc(Br)c1O | 153 | 
O=C(O)c1cc(-c2ccccc2)cc(Cc2ccccc2)c1O | 57 | 
O=C(O)c1cc(Cc2ccccc2)cc(Cc2ccccc2)c1O | 91 | 
O=C(O)c1cc(Br)cc(Cc2cc(Br)cc(C(=O)O)c2O)c1O | 149 | 
O=C(O)c1cc(-c2ccccc2)cc(Br)c1O | 351 | 
O=C(O)c1cccc(Br)c1O | > 1000 | 
O=C(O)c1cc(Br)cc(Cc2ccccc2)c1O | 148 | 
O=C(O)c1cc(Cc2ccccc2)cc(-c2ccccc2)c1O | 65 | IC50 [7]: > 2000 µM; IC50 [8]: 540 µM; IC50 [9]: 129 µM; IC50 [10]: 271 µM
O=C(O)c1cc(-c2ccccc2)cc(-c2ccccc2)c1O | 84 | 
O=C(O)c1ccc2ccccc2c1O [CARBOXYNAPHTHOL] | 850 | 
O=C(O)c1cc(S(=O)(=O)O)ccc1O [SULFOSALICYLIC] | > 1000 | 
